PPC-1+TRAIL kill: compounds killing PPC-1 cancer cells with TRAIL present (potentiator screen, no TRAIL-free arm); PPC-1 cells + TRAIL, ATPLite viability luminescence; cell killing (% activity), % at 4 µM or 5 µM; 220,000 tested, 0.41% active;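 active means cell killing above 50% in the first pass at 4 µM, then a duplicate retest at 5 µM averaging 50% or more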
FLuc inhib CS: Photinus pyralis luciferase inhibition counter-screen; AID 1006; ATPLite firefly luciferase biochemical luminescence, 10 min; inhibition, % at 10 µM; 200,000 tested, 1.5% active; P08659;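 active means inhibition above about 50% when tested at 10 µM, limit read from the data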
Target sequence (P08659 whole entry, looked up): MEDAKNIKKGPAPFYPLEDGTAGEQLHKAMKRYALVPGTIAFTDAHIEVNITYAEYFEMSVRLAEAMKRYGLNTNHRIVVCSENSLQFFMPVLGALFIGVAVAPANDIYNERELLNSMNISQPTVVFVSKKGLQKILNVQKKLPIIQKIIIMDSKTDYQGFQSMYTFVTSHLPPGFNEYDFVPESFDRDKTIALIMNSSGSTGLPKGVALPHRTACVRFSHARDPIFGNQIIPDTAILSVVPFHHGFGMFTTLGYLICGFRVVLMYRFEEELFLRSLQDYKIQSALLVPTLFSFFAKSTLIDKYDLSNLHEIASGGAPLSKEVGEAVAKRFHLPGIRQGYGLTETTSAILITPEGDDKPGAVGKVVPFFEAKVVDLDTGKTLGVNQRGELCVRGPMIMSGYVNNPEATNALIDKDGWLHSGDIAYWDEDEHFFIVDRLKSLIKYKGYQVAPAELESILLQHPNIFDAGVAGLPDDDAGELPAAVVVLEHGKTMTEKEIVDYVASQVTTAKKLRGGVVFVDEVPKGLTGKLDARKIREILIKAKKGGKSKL
C8 TRAIL sens: sensitizes caspase-8 expressing cells to TRAIL. AID 624354. 360,000 tested, 1% active. NB7+C8 cells + TRAIL, ATPlite viability luminescence. inhibition (viability loss, TRAIL sensitization), % at 10 µM;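 active means compounds causing at least 50% loss of cell viability in the single-dose screen, relative to plate controls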
FLuc stim CS: affects firefly luciferase, flagging false hits in luciferase stimulation screens | P08659 | ATPlite luciferase biochemical, luminescence, 10 min; 0 = ATP-free wells, 1 = DMSO control | activation factor at 10 µM | 200,000 tested, under 10 active | AID 1027;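 active means luciferase activation factor, scaled between plate controls, of at least 2 with compound at 10 µM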
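Assay system: Luciferase/luciferin detection reagent, cell-free biochemical luciferase assay / Also added: ATP substrate / Schedule: 10 min at ambient temperature / Measured by: luminescence measurement of luciferase light output / Benchmarks: low control with PBS replacing ATP, high control enzyme plus ATP without compound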
Each line names hits and unclear results; the compound was inactive in the other large screens. Compounds with a hit are over-represented: about 1.5% of the library has one in this group of screens.

O=C(COc1cccc(Cl)c1)Nc1ccccc1N1CCCCC1	none (no result: PPC-1+TRAIL kill, FLuc inhib CS, FLuc stim CS)
CCc1ccc(/C=C/C(=O)C2C(=O)c3ccccc3C2=O)cc1	FLuc inhib CS 96, C8 TRAIL sens 91
O=C(C#Cc1ccccc1)c1ccc([N+](=O)[O-])cc1	none
Cc1ccc(S(=O)(=O)N2CCOCC2)cc1C(=O)N1CCN(c2ccc(C(F)(F)F)cn2)CC1	none (no result: PPC-1+TRAIL kill, FLuc inhib CS, FLuc stim CS)
O=C(CSc1nnc(NC(=O)c2cccc(F)c2)s1)NC1CCCC1	none (no result: PPC-1+TRAIL kill, FLuc inhib CS, FLuc stim CS)
CC(C)c1ccc(Nc2n[nH]c(=S)s2)cc1	none (no result: PPC-1+TRAIL kill, FLuc inhib CS, FLuc stim CS)
CN(C)c1ccc(C(=O)/C=C/c2ccccc2)cc1	FLuc inhib CS 78
Brc1ccccc1/C=N/Nc1ccc2ccccc2n1	none
CC(=O)c1ccc(NC(=S)N2CCCC(CO)C2)cc1 (stereo unspecified)	FLuc inhib CS 52
COc1ccc(CC(N)c2csc(NC(=O)Nc3ccccc3Oc3ccccc3)n2)cc1 (stereo unspecified)	none (no result: PPC-1+TRAIL kill, FLuc inhib CS, FLuc stim CS)
COc1ccc(-c2cnnc(N/N=C/c3ccc(O)cc3)n2)cc1	FLuc inhib CS 73
CC(C)CC(NC(=O)OCc1ccccc1)C(=O)NC(Cc1ccccc1)C(=O)CCl (stereo unspecified)	C8 TRAIL sens 90 (no result: PPC-1+TRAIL kill, FLuc inhib CS, FLuc stim CS)
C=CCn1c(C)cc(C(=O)COC(=O)c2n[nH]c(=O)c3ccccc23)c1C	C8 TRAIL sens 69 (no result: PPC-1+TRAIL kill, FLuc inhib CS, FLuc stim CS)
c1ccc(/N=C2\N=C(Nc3ccccn3)c3ccccc32)nc1	C8 TRAIL sens 48 (no result: PPC-1+TRAIL kill, FLuc inhib CS, FLuc stim CS)
COc1ccccc1-n1cc(C(=O)NCC(=O)N2CCN(c3ccccc3)CC2)c2ccccc2c1=O	FLuc inhib CS 70
COc1cc(NC(=O)Nc2nc(C(N)Cc3ccc(C(F)(F)F)cc3)cs2)cc(OC)c1OC (stereo unspecified)	C8 TRAIL sens 53 (no result: PPC-1+TRAIL kill, FLuc inhib CS, FLuc stim CS)
CN1CCN(C2=C(NS(=O)(=O)c3ccccc3)C(=O)c3ccccc3C2=O)CC1	C8 TRAIL sens 51 (no result: PPC-1+TRAIL kill, FLuc inhib CS, FLuc stim CS)
COc1ccc(S(=O)(=O)NCC(=O)N(Cc2ccco2)C(C(=O)NC(C)(C)C)C(C)C)cc1 (stereo unspecified)	none (no result: PPC-1+TRAIL kill, FLuc inhib CS, FLuc stim CS)
NC(Cc1ccc(C(F)(F)F)cc1)c1csc(NC(=O)Nc2ccccc2Oc2ccccc2)n1 (stereo unspecified)	C8 TRAIL sens 87 (no result: PPC-1+TRAIL kill, FLuc inhib CS, FLuc stim CS)
O=C(CNS(=O)(=O)c1ccc(Cl)c(C(F)(F)F)c1)NC1CCCCC1	none (no result: PPC-1+TRAIL kill, FLuc inhib CS, FLuc stim CS)
O=C(/C=C/c1ccccc1Cl)Nc1cccc(O)c1	FLuc inhib CS 84, C8 TRAIL sens 72
CC(=O)OC(C=C(C)C)C/C(C)=C/COc1c2ccoc2cc2oc(=O)ccc12 (stereo unspecified)	none (no result: PPC-1+TRAIL kill, FLuc inhib CS, FLuc stim CS)
CC(C)c1ccc(-n2nc3ccc(N)cc3n2)cc1	FLuc inhib CS 87, C8 TRAIL sens 68
O=C(NCc1ccccc1CN1CCCC1)C1CCN(C(=O)c2ccc(F)cc2)CC1	none (no result: PPC-1+TRAIL kill, FLuc inhib CS, FLuc stim CS)
Cn1c(=O)[nH]c(=O)c2c1nc([N+](=O)[O-])n2Cc1ccccc1	C8 TRAIL sens 85 (no result: FLuc inhib CS, FLuc stim CS)
CC(C)(C)OC(=O)NCCCC[C@H](NC(=O)c1[nH]cnc1C(=O)Nc1ccccc1)C(=O)OC(C)(C)C	C8 TRAIL sens 59 (no result: FLuc inhib CS, FLuc stim CS)
CCOC(=O)c1c(C)[nH]c(C(=O)OCC(=O)Nc2sccc2C(N)=O)c1C	C8 TRAIL sens 56 (no result: PPC-1+TRAIL kill, FLuc inhib CS, FLuc stim CS)
Cc1cc(C(=O)COC(=O)c2ccccc2O)c(C)n1CC1CCCO1 (stereo unspecified)	C8 TRAIL sens 87 (no result: PPC-1+TRAIL kill, FLuc inhib CS, FLuc stim CS)
CCCCOc1ccc(/C=C2/Sc3ccccc3C2=O)cc1	none
COc1ccc(OC)c(C2C(C(=O)c3cccs3)=C(O)C(=O)N2CCN2CCOCC2)c1 (stereo unspecified)	none (no result: PPC-1+TRAIL kill, FLuc inhib CS, FLuc stim CS)
CCN(CC)C(CNC(=O)c1cc(=O)[nH]c2ccccc12)c1ccccc1Cl (stereo unspecified)	none (no result: PPC-1+TRAIL kill, FLuc inhib CS, FLuc stim CS)
O=C(c1ccc(-c2cc(Cl)ccc2Cl)o1)N1CCOCC1	none (no result: PPC-1+TRAIL kill)
CCOC(=O)c1ccc(Nc2ncnc3ccccc23)cc1	none
Cc1cc(C(=O)COC(=O)c2cccc(NS(C)(=O)=O)c2)c(C)n1CC1CCCO1 (stereo unspecified)	C8 TRAIL sens 59 (no result: PPC-1+TRAIL kill, FLuc inhib CS, FLuc stim CS)
CCN1CCN(c2ccc(S(=O)(=O)N3CCOCC3)cc2NC(=O)/C=C/c2ccc([N+](=O)[O-])cc2)CC1	C8 TRAIL sens 53 (no result: PPC-1+TRAIL kill, FLuc inhib CS, FLuc stim CS)
COc1ccc(-n2nc(C(=O)NCC(=O)N3CCN(c4ccccc4F)CC3)c3ccccc3c2=O)cc1	C8 TRAIL sens 72 (no result: PPC-1+TRAIL kill, FLuc inhib CS, FLuc stim CS)
COc1ccc2nc(NC(=O)c3cc(C)oc3C)sc2c1	none
O=C(c1cc(-c2ccc(Cl)cc2Cl)on1)N1CCCCCC1	none (no result: PPC-1+TRAIL kill, FLuc inhib CS, FLuc stim CS)
Oc1ccc(/C=N\Nc2nncc(-c3ccccc3)n2)cc1	none (no result: FLuc inhib CS, FLuc stim CS)
CCOCCc1nnc(NC(=O)CS(=O)(=O)c2ccc(C)cc2)s1	none (no result: PPC-1+TRAIL kill, FLuc inhib CS, FLuc stim CS)
CC(C)(C)OC(=O)[C@H](Cc1ccccc1)NC(=O)c1[nH]cnc1C(=O)Nc1ccccc1F	C8 TRAIL sens 62 (no result: PPC-1+TRAIL kill, FLuc inhib CS, FLuc stim CS)
COCCN1C(=O)COc2ccccc2C1C(=O)NCc1ccccc1 (stereo unspecified)	none (no result: PPC-1+TRAIL kill, FLuc inhib CS, FLuc stim CS)
COc1ccc(C(=O)Nc2nc3cc4c(cc3s2)OCO4)c(OC)c1	C8 TRAIL sens 51 (no result: FLuc inhib CS, FLuc stim CS)
CC(=O)c1cccc(NC(=O)NC2CC(=O)N(c3ccc4c(c3)OCCO4)C2)c1 (stereo unspecified)	none (no result: PPC-1+TRAIL kill, FLuc inhib CS, FLuc stim CS)
O=C(c1cc(-c2ccc(Cl)cc2Cl)on1)N1CCCC1	C8 TRAIL sens 67 (no result: PPC-1+TRAIL kill, FLuc inhib CS, FLuc stim CS)
O=C(/C=C/c1ccccc1Cl)Nc1ccccc1	none (no result: FLuc inhib CS, FLuc stim CS)
CC(=O)Nc1cccc(C(=O)OC(C)C(=O)N2CCc3ccccc32)c1 (stereo unspecified)	none (no result: PPC-1+TRAIL kill, FLuc inhib CS, FLuc stim CS)
COC(=O)C1(C)Cc2cc(OC(C)=O)c(OC(C)=O)cc2N1 (stereo unspecified)	none (no result: FLuc inhib CS, C8 TRAIL sens, FLuc stim CS)
CC(C)COc1ccc(/C=C2/Sc3ccccc3C2=O)cc1	FLuc inhib CS 57
O=C(/C=C/c1ccccc1)C1C(=O)c2ccccc2C1=O	FLuc inhib CS 95, C8 TRAIL sens 87
OCC1CCCN(C(=S)Nc2ccc(Oc3ccccc3)cc2)C1 (stereo unspecified)	none

Source: PubChem BioAssay (Sanford-Burnham Center for Chemical Genomics)
